Rows were chosen to be rich in hits. Some 3.1% of all compounds tested hit in one or more screens of this group.
NadD block = inhibitors of Staphylococcus aureus NadD; purified NadD enzyme, colorimetric absorbance read-out; inhibition, % at 20 µM; hit rate 0.78% among 360,000; in the data active means inhibition above about 26%
PP1 counter = blocks human PP1-alpha phosphatase, a PP5 counter-screen; purified PP1alpha, OMFP fluorescence; P62136; inhibition, % at 6.7 µM; hit rate 0.9% among 320,000;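 active means inhibition above the mean inhibition of all tested compounds plus 3 SD, computed separately for each screening campaign, cut at about 15% in these data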
Target sequence (P62136 whole entry, looked up): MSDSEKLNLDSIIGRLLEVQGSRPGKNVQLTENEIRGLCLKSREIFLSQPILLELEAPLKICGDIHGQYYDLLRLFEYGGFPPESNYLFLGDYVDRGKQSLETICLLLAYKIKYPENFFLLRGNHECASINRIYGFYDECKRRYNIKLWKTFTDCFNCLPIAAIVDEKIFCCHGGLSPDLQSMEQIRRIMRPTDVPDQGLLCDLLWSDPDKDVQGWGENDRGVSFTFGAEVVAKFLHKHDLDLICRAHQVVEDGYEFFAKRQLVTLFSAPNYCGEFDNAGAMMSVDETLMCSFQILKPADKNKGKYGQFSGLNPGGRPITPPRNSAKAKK
core dimer inh = HCV core protein dimerization inhibition | TR-FRET GST/Flag-core106 dimerization, 1536-well | inhibition, % at 5 µM | hit rate 0.33% among 300,000 | AID 1899;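 active means inhibition above the mean of all tested compounds plus 3 SD, set per screening campaign, cut at about 45% in these data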
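Assay system: Tagged HCV core106 pair (GST and Flag) | Buffer or medium: KF-containing HEPES buffer, pH 7.45, DTT, CHAPS, BSA | Also added: Eu donor and XL665 acceptor anti-tag antibodies | Dosing: One concentration, 5 µM, in 0.5% DMSO | Timing: 4 h at 22.5 °C | Technique: TR-FRET 671 and 617 nm emission | Repeats: Singlicate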
PP5 inh = inhibitors of human protein phosphatase 5 (PP5); P53041; purified PP5c, OMFP substrate fluorescence; inhibition, % at 6.7 µM; hit rate 0.18% among 320,000; AID 1987;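 active means inhibition above the campaign's mean inhibition across all tested compounds plus 3 SD, cut at about 9.5% in these data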;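 further: 0% = DMSO only and 100% = 100 µM cantharidin control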
Fh CTSL1 inh = counter-screen for PFM18AAP inhibitors: inhibitors of F. hepatica cathepsin L1; inhibition, % at 5.96 µM; hit rate 0.49% among 300,000; recombinant F. hepatica cathepsin L1, Z-Leu-Arg-MCA fluorescence;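 active means inhibition above the mean of all tested compounds plus 3 SD, set per screening campaign, cut at about 17% in these data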;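 further: 0% = plate median of test compound wells and 100% = 1 µM Z-Phe-Ala-diazomethylketone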
Myeloid diff 2 = myeloid differentiation induction | AID 624256 | ER-HoxA9 myeloid progenitors, lysozyme-GFP differentiation, flow cytometry | hit rate 1% among 360,000 | calls only at 10 µM;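 active means normalized GFP-positive differentiation at or above the plate's own cutoff, the solvent-only control mean plus 3 SD; inconclusive means no clear call, values can overlap the other calls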;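 further: cells exposed to compound for four days before flow analysis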
PP1 confirm = confirmation of human PP1 phosphatase inhibitors. AID 2358. shares compounds with PP1 counter. purified PP1alpha, OMFP substrate fluorescence. hit rate 52% among 1,900. inhibition, % at 6.7 µM;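 active means mean PP1 inhibition above a set limit taken from the earlier primary screen, cut at about 15% in these data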
PP5 counter = counter-screen for PP1 inhibitors: human PP5 phosphatase inhibition; purified PP5c, OMFP fluorescence; inhibition, % at 6.7 µM; AID 2360; hit rate 4% among 1,900; shares compounds with PP1 counter;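 active means mean PP5 inhibition over triplicate wells above about 9.5% taken from the earlier PP1 screen, limit read from the data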
Numbers without * were called inactive.

What do the screens show for `O=C(Nc1ccc(NC(=O)c2sc3ccccc3c2Cl)cc1Cl)c1ccco1`?
NadD block: 6; PP1 counter: 20*; core dimer inh: 19; PP5 inh: -2; Fh CTSL1 inh: 2; Myeloid diff 2: inactive; PP1 confirm: 28*; PP5 counter: 0

Results for Cc1ccc(S(=O)(=O)Cc2nnnn2-c2ccccc2)cc1 ?
NadD block: -1; PP1 counter: -1; core dimer inh: 6; PP5 inh: 1; Fh CTSL1 inh: 1; Myeloid diff 2: inactive

Results for Clc1ccc(SCc2cc(N3CCOCC3)nc(-c3ccccn3)n2)cc1 ?
NadD block: 6; PP1 counter: 24*; core dimer inh: 4; PP5 inh: 1; Fh CTSL1 inh: 2; Myeloid diff 2: inactive; PP1 confirm: 32*; PP5 counter: 1

What do the screens show for `Cc1ccc(S(=O)(=O)N2CCC(C(=O)N3CCCC3C(=O)N[C@@H](CC(C)C)C(=O)NCC(N)=O)CC2)cc1` (stereo not given in full)?
NadD block: -2; PP1 counter: -3; core dimer inh: 0; PP5 inh: 0; Fh CTSL1 inh: 0; Myeloid diff 2: inactive

What do the screens show for `CC(=O)Oc1ccc(-c2ccc(C(=O)NCCc3ccc(S(N)(=O)=O)cc3)cc2)cc1`?
NadD block: 20; PP1 counter: 24*; core dimer inh: 26; PP5 inh: -2; Fh CTSL1 inh: 0; Myeloid diff 2: inactive; PP1 confirm: 18*; PP5 counter: -2

Results for CCOc1ccc(N=Nc2c(=O)[nH]n3c(=O)cc(C)[nH]c23)cc1 ?
NadD block: 10; PP1 counter: 19*; core dimer inh: -16; PP5 inh: 9; Fh CTSL1 inh: 8; Myeloid diff 2: inactive; PP1 confirm: 6; PP5 counter: -7

How did Cc1ccc(OCCN2C(=O)C(=O)c3cc(C)ccc32)cc1 do in these assays?
NadD block: -1; PP1 counter: 18*; core dimer inh: 8; PP5 inh: 0; Fh CTSL1 inh: -3; PP1 confirm: 8; PP5 counter: -4

Results for CCCNC(=O)CSc1nc(-c2cccs2)cc(C(F)(F)F)n1 ?
NadD block: -5; PP1 counter: -6; core dimer inh: -6; PP5 inh: 4; Fh CTSL1 inh: 7; Myeloid diff 2: inactive

What do the screens show for `CCOC(=O)c1cnc(-n2nc(C)cc2C)nc1NC(C)c1ccccc1` (stereo not given)?
NadD block: 12; PP1 counter: 39*; core dimer inh: 7; PP5 inh: 2; Fh CTSL1 inh: 5; Myeloid diff 2: inactive; PP1 confirm: 53*; PP5 counter: 5

Results for C#CCOCCOCCOCCNc1nc(N2CCN(C(=O)CCCCCCCCCCNC(=O)[C@H](CCCCN)n3cc(C[C@@H](C)CC)nn3)CC2)nc(N2CCN(C(=O)CCCCCCCCCCNC(=O)[C@@H]([C@H](C)O)n3cc(C)nn3)CC2)n1 ?
NadD block: 43*; PP1 counter: 61*; core dimer inh: 0; PP5 inh: 5; Fh CTSL1 inh: 1; Myeloid diff 2: inactive; PP1 confirm: 47*; PP5 counter: 4

What do the screens show for `O=C(O)C(F)=C1c2ccccc2-c2ccccc21`?
NadD block: -8; PP1 counter: 1; core dimer inh: 3; PP5 inh: 2; Fh CTSL1 inh: -1; Myeloid diff 2: inactive

What do the screens show for `O=C(O)c1c[nH]c2ccc(S(=O)(=O)N3CCN(c4ccc(F)cc4)CC3)cc2c1=O`?
NadD block: 4; PP1 counter: 44*; core dimer inh: -2; PP5 inh: 0; Fh CTSL1 inh: 11; Myeloid diff 2: inactive; PP1 confirm: 32*; PP5 counter: -4

How did CCOc1ccc(C=NNC(=O)c2cccc3ccccc23)cc1OCC do in these assays?
NadD block: 7; Myeloid diff 2: inactive

How did CCC1(c2ccccc2)NC(=O)N(CC(=O)Nc2cc(S(=O)(=O)N3CCCCC3)ccc2OC(C)C)C1=O (stereo not given) do in these assays?
NadD block: 2; PP1 counter: 18*; core dimer inh: 2; PP5 inh: 0; Fh CTSL1 inh: 1; Myeloid diff 2: inactive; PP1 confirm: 2; PP5 counter: 4

How did CC(C)(C)c1ccc(C(=O)NCC(=O)OCC(=O)c2ccc3c(c2)-c2ccccc2C3)cc1 do in these assays?
NadD block: 3; PP1 counter: 20*; core dimer inh: -11; PP5 inh: 2; Fh CTSL1 inh: 1; Myeloid diff 2: inactive; PP1 confirm: 14; PP5 counter: 0

Results for Brc1ccc(CSc2ccc3nnc(-c4ccccn4)n3n2)cc1 ?
NadD block: 16; PP1 counter: 26*; core dimer inh: 12; PP5 inh: -1; Fh CTSL1 inh: 0; Myeloid diff 2: inactive; PP1 confirm: 20*; PP5 counter: -5

What do the screens show for `CCC(C)(C)c1ccc(OCCCC[n+]2ccc(C)cc2)c(C(C)(C)CC)c1`?
PP1 counter: 21*; core dimer inh: -6; PP5 inh: 2; Fh CTSL1 inh: 8; PP1 confirm: -6; PP5 counter: 0

What do the screens show for `C#CCOCCOCCOCCNc1nc(N2CCN(C(=O)CCCCCCCCCCNC(=O)Cn3cc(C[C@@H](C)O)nn3)CC2)nc(N2CCN(C(=O)CCCCCCCCCCNC(=O)[C@@H]([C@H](C)CC)n3cc(CCCCCN)nn3)CC2)n1`?
NadD block: 34*; PP1 counter: 55*; core dimer inh: -13; PP5 inh: 5; Fh CTSL1 inh: 0; Myeloid diff 2: inactive; PP1 confirm: 44*; PP5 counter: 4

How did O=C(Nc1nnc(-c2cccs2)o1)c1cccc(C(F)(F)F)c1 do in these assays?
NadD block: 1; PP1 counter: 20*; core dimer inh: 6; PP5 inh: 3; Fh CTSL1 inh: -4; Myeloid diff 2: inactive; PP1 confirm: 18*; PP5 counter: 1

Results for CCCCCCCCCCCCCCCC[n+]1cccc2ccccc21 ?
NadD block: 53*; PP1 counter: 52*; core dimer inh: -11; PP5 inh: 7; Fh CTSL1 inh: 1; PP1 confirm: 37*; PP5 counter: 8

Results for O=C(c1[nH]c(C(F)(F)F)nc1-c1ccccc1)N1CCN(c2c(Cl)cncc2Cl)CC1 ?
NadD block: 4; Myeloid diff 2: inactive

Results for Nc1c(N(Cc2ccccc2)C(=O)COc2ccc([N+](=O)[O-])cc2)c(=O)[nH]c(=O)n1Cc1ccccc1 ?
NadD block: 6; Myeloid diff 2: inactive

Results for COc1nc(-c2ccccc2)ccc1-c1noc(-c2ccccc2)n1 ?
NadD block: -10; PP1 counter: 0; core dimer inh: 13; PP5 inh: 0; Fh CTSL1 inh: -2

Screens from PubChem.
